Legend:
[1] = target: T1, 3-hydroxy-3-methylglutaryl-coenzyme A reductase (Rattus norvegicus, UniProt P51639); assay: Inhibition of HMG-CoA reductase in rat liver microsomes; design: species or system Microsome
T1 sequence (P51639 whole entry): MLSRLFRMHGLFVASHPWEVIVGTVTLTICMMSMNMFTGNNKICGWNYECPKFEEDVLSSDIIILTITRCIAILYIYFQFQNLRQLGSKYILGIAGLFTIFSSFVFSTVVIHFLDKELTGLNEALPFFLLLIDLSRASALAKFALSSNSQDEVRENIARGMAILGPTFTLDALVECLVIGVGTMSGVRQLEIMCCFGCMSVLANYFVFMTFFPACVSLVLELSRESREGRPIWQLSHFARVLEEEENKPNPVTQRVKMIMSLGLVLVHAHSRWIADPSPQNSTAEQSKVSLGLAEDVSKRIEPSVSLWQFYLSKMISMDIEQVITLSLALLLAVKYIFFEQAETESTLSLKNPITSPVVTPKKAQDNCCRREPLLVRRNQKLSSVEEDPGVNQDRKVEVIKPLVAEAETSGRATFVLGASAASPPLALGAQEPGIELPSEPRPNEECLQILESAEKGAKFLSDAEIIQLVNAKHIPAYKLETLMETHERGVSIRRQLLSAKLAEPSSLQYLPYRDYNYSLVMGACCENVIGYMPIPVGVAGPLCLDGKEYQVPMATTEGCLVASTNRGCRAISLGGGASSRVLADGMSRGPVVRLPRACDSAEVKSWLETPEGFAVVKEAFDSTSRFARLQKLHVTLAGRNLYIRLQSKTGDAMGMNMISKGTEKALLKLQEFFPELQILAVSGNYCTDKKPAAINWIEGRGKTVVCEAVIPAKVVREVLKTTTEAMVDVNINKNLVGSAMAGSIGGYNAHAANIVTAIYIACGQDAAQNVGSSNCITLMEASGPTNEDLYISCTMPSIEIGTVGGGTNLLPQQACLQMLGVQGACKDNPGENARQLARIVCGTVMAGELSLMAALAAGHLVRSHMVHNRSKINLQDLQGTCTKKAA

[2] = Inhibition of cholesterol synthesis in rat hepatocytes; format: functional, cell-based; conditions: Hepatocyte
L6 = assay: Inhibition of cholesterol synthesis in L6 myocytes; format: functional, cell-based; conditions: Rattus norvegicus
Hamster [3] = assay: Inhibition of cholesterol synthesis in hamster at 10 mg/kg, po after 2 to 4 hrs relative to control; format: functional, Cricetinae; design: scale not given: the % may be the effect or the level left
How it was run: (§1)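 Male Syrian Golden hamsters received a single oral 10 mg/kg dose. A bolus of sodium 14C-acetate was given at 2, 3 or 4 h post-dose, giving 2–4, 3–5 and 4–6 h windows. Label incorporated into plasma cholesterol was measured over the following 2 h. Results are reported as percent change in incorporation relative to vehicle-dosed animals.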

Hamster [4] = assay: Inhibition of cholesterol synthesis in hamster at 10 mg/kg, po after 4 to 6 hrs relative to control; format: functional, Cricetinae; design: scale not given: the % may be the effect or the level left; how it was run: as §1
Hamster [5] = assay: Inhibition of cholesterol synthesis in hamster at 10 mg/kg, po after 3 to 5 hrs relative to control; format: functional, Cricetinae; design: scale not given: the % may be the effect or the level left; how it was run: as §1

SMILES | IC50 [1] | IC50 [2] | IC50 (L6) | Activity (Hamster [3]) | Activity (Hamster [4]) | Activity (Hamster [5])
Cc1ccc(CN(C)C(=O)c2nn(-c3ccc(F)cc3)c(OC[C@@H](O)C[C@@H](O)CC(=O)O)c2C(C)C)cc1 | 37 nM | 1.2 nM | 1250 nM | – | – | –
Cc1ccc(CNC(=O)c2nn(-c3ccc(F)cc3)c(OC[C@@H](O)C[C@@H](O)CC(=O)O)c2C(C)C)cc1 | 15 nM | 1.8 nM | 2110 nM | -30% | 9% | –
Cc1ccccc1CNC(=O)c1nn(-c2ccc(F)cc2)c(OC[C@@H](O)C[C@@H](O)CC(=O)O)c1C(C)C | 17 nM | 0.88 nM | 2850 nM | – | 39% | –
COc1cc(CN(C)C(=O)c2nn(-c3ccc(F)cc3)c(OC[C@@H](O)C[C@@H](O)CC(=O)O)c2C(C)C)cc(OC)c1 | 43 nM | 7.1 nM | – | – | – | –
CC(C)c1c(C(=O)N(C)Cc2cccc(F)c2)nn(-c2ccc(F)cc2)c1OC[C@@H](O)C[C@@H](O)CC(=O)O | 14 nM | 1.9 nM | 2470 nM | -41% | -1% | –
Cc1cccc(CN(C)C(=O)c2nn(-c3ccc(F)cc3)c(OC[C@@H](O)C[C@@H](O)CC(=O)O)c2C(C)C)c1 | 37 nM | 2.5 nM | 18500 nM | – | – | –
CC(C)c1c(C(=O)N(C)Cc2cccc(C(F)(F)F)c2)nn(-c2ccc(F)cc2)c1OC[C@@H](O)C[C@@H](O)CC(=O)O | 31 nM | 12 nM | – | – | – | –
COc1cccc(CN(C)C(=O)c2nn(-c3ccc(F)cc3)c(OC[C@@H](O)C[C@@H](O)CC(=O)O)c2C(C)C)c1 | 21 nM | 1.6 nM | 9460 nM | – | 53% | –
CC(C)c1c(C(=O)N(C)Cc2ccc(F)c(F)c2)nn(-c2ccc(F)cc2)c1OC[C@@H](O)C[C@@H](O)CC(=O)O | 5.7 nM | 8 nM | 4570 nM | – | – | -5%
CC(C)c1c(C(=O)N(C)Cc2ccccc2F)nn(-c2ccc(F)cc2)c1OC[C@@H](O)C[C@@H](O)CC(=O)O | 8.7 nM | 3.2 nM | 11600 nM | – | – | -4%
CC(C)c1c(C(=O)N(C)Cc2ccc(F)cc2)nn(-c2ccc(F)cc2)c1OC[C@@H](O)C[C@@H](O)CC(=O)O | 18 nM | 3.8 nM | 2800 nM | – | 91% | –
CC(C)c1c(C(=O)NCCc2ccccc2)nn(-c2ccc(F)cc2)c1OC[C@@H](O)C[C@@H](O)CC(=O)O | 15 nM | 14 nM | 760 nM | – | – | –
CC(C)c1c(C(=O)NCC2CCCCC2)nn(-c2ccc(F)cc2)c1OC[C@@H](O)C[C@@H](O)CC(=O)O | 17 nM | 56 nM | – | – | – | –
CCCCNC(=O)c1nn(-c2ccc(F)cc2)c(OC[C@@H](O)C[C@@H](O)CC(=O)O)c1C(C)C | 76 nM | 39 nM | – | – | – | –
CC(C)c1c(C(=O)N(C)CC2CCCCC2)nn(-c2ccc(F)cc2)c1OC[C@@H](O)C[C@@H](O)CC(=O)O | 6.2 nM | 1.3 nM | 2510 nM | – | – | 23%
COc1ccc(CNC(=O)c2nn(-c3ccc(F)cc3)c(OC[C@@H](O)C[C@@H](O)CC(=O)O)c2C(C)C)cc1 | 12 nM | 37 nM | – | – | – | –
COc1cccc(CNC(=O)c2nn(-c3ccc(F)cc3)c(OC[C@@H](O)C[C@@H](O)CC(=O)O)c2C(C)C)c1 | 16 nM | 8.4 nM | 8750 nM | – | 37% | –
CC(C)c1c(C(=O)N2CCC[C@H](c3ccccc3)C2)nn(-c2ccc(F)cc2)c1OC[C@@H](O)C[C@@H](O)CC(=O)O | 4.8 nM | 1.5 nM | 1110 nM | -15% | – | –
CC(C)c1c(C(=O)NCc2ccccn2)nn(-c2ccc(F)cc2)c1OC[C@@H](O)C[C@@H](O)CC(=O)O | 25 nM | 7.5 nM | – | – | – | –
CC(C)c1c(C(=O)NCc2ccccc2)nn(-c2ccc(F)cc2)c1OC[C@@H](O)C[C@@H](O)CC(=O)O | 3.8 nM | 14 nM | 880 nM | – | 41% | –

SMILES | IC50 [1] | IC50 [2] | IC50 (L6) | Activity (Hamster [3]) | Activity (Hamster [4]) | Activity (Hamster [5])
CC(C)c1c(C(=O)N(C)Cc2ccccc2)nn(-c2ccc(F)cc2)c1OC[C@@H](O)C[C@@H](O)CC(=O)O | 5.2 nM | 1.1 nM | 6720 nM | -49% | 26% | –
CC(C)c1c(C(=O)NCc2cccc(F)c2F)nn(-c2ccc(F)cc2)c1OC[C@@H](O)C[C@@H](O)CC(=O)O | 2 nM | 19 nM | 120 nM | – | – | –
CC(C)c1c(C(=O)N(C)Cc2cccc(F)c2F)nn(-c2ccc(F)cc2)c1OC[C@@H](O)C[C@@H](O)CC(=O)O | 14 nM | 2.8 nM | 860 nM | – | – | –
Cc1ccc(CNC(=O)c2nn(-c3ccc(F)cc3)c(CC[C@@H](O)C[C@@H](O)CC(=O)O)c2C(C)C)cc1 | 2.5 nM | 1.1 nM | 800 nM | -74% | -15% | –
CC(C)c1c(C(=O)NCc2ccccc2Cl)nn(-c2ccc(F)cc2)c1OC[C@@H](O)C[C@@H](O)CC(=O)O | 9.5 nM | 76 nM | 8450 nM | – | – | –
COc1ccccc1CNC(=O)c1nn(-c2ccc(F)cc2)c(OC[C@@H](O)C[C@@H](O)CC(=O)O)c1C(C)C | 22 nM | 83 nM | – | – | – | –
CCOc1cccc(CN(C)C(=O)c2nn(-c3ccc(F)cc3)c(OC[C@@H](O)C[C@@H](O)CC(=O)O)c2C(C)C)c1 | 16 nM | 2.8 nM | 3550 nM | – | – | –
CC(C)c1c(C(=O)N(C)[C@H](C)c2ccccc2)nn(-c2ccc(F)cc2)c1OC[C@@H](O)C[C@@H](O)CC(=O)O | 21 nM | 11 nM | – | – | – | –
Cc1cccc(CNC(=O)c2nn(-c3ccc(F)cc3)c(OC[C@@H](O)C[C@@H](O)CC(=O)O)c2C(C)C)c1 | 4.9 nM | 0.99 nM | 280 nM | – | – | –
CC(C)c1c(C(=O)NCc2cccc(Cl)c2)nn(-c2ccc(F)cc2)c1OC[C@@H](O)C[C@@H](O)CC(=O)O | 5.4 nM | 9.9 nM | – | – | – | –
CC(C)c1c(C(=O)N2CCCCC2)nn(-c2ccc(F)cc2)c1OC[C@@H](O)C[C@@H](O)CC(=O)O | 47 nM | 3.8 nM | 32200 nM | – | – | –
CC(C)c1c(C(=O)N2CCC[C@H](c3ccccc3)C2)nn(-c2ccc(F)cc2)c1CC[C@@H](O)C[C@@H](O)CC(=O)O | 2.1 nM | 0.28 nM | 310 nM | -78% | – | -57%
COCc1cccc(CNC(=O)c2nn(-c3ccc(F)cc3)c(OC[C@@H](O)C[C@@H](O)CC(=O)O)c2C(C)C)c1 | 31 nM | 1.1 nM | 3600 nM | – | – | -6%
CC(C)c1c(C(=O)N(C)Cc2ccccc2)nn(-c2ccc(F)cc2)c1CC[C@@H](O)C[C@@H](O)CC(=O)O | 6.2 nM | 0.31 nM | 2870 nM | -61% | -16% | –
CC(C)c1c(C(=O)N(C)Cc2cccc(F)c2)nn(-c2ccc(F)cc2)c1CC[C@@H](O)C[C@@H](O)CC(=O)O | 4.1 nM | 0.16 nM | 1900 nM | -66% | -12% | –
CC(C)c1c(C(=O)NCc2ccc(Cl)cc2)nn(-c2ccc(F)cc2)c1OC[C@@H](O)C[C@@H](O)CC(=O)O | 6.7 nM | 44 nM | – | – | – | –
CCN(Cc1ccccc1)C(=O)c1nn(-c2ccc(F)cc2)c(OC[C@@H](O)C[C@@H](O)CC(=O)O)c1C(C)C | 14 nM | 4.7 nM | 2660 nM | – | – | –
CC(C)c1c(C(=O)N2CCCC2c2ccccc2)nn(-c2ccc(F)cc2)c1OC[C@@H](O)C[C@@H](O)CC(=O)O (some centres not stated) | 14 nM | 8 nM | 4340 nM | – | – | –
CC(C)c1c(C(=O)N(C)Cc2cccc(Cl)c2)nn(-c2ccc(F)cc2)c1OC[C@@H](O)C[C@@H](O)CC(=O)O | 8.3 nM | 1.8 nM | 2120 nM | – | – | 0%
CC(C)c1nc(N(C)S(C)(=O)=O)nc(-c2ccc(F)cc2)c1/C=C/[C@@H](O)C[C@@H](O)CC(=O)O [ROSUVASTATIN] | 2.1 nM | 0.23 nM | 210 nM | -76% | -46% | –

Reference: ChEMBL document CHEMBL1139802, “Pyrazole inhibitors of HMG-CoA reductase: an attempt to dramatically reduce synthetic complexity through minimal analog re-design” (Bioorg Med Chem Lett, 2007)
